The source made the active and inactive calls. The rule behind the calls is not given here.
Tests used:
[1] = Inhibition of anti-CD3/CD28 antibodies-stimulated BALB/c mouse CD4+ T cell activation assessed as frequency of CD4+/CD69+ T cells at 200 nM measured after 24 hrs by flow cytometric analysis (reference value: 2.51%); assay type: functional, CD4+ve Th; parameters: scale not given: the % may be the effect or the level left
How it was run: (§1)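 Purified BALB/c splenic CD4+ T cells (negative selection) stimulated with anti-CD3 plus anti-CD28 in RPMI 1640/10% FBS with compound for 24 or 48 h. Cells Fc-blocked with anti-CD16/CD32, then stained with FITC-CD3, PE-CD25, APC-CD4 and BV421-CD69. Analyzed by flow cytometry. Data as mean ± SD; one-way ANOVA with Dunnett's test.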

[2] = biological target: T1, Tyrosine-protein kinase ITK/TSK (Homo sapiens, UniProt Q08881); assay: Inhibition of ITK (unknown origin)
T1 sequence (Q08881 whole entry): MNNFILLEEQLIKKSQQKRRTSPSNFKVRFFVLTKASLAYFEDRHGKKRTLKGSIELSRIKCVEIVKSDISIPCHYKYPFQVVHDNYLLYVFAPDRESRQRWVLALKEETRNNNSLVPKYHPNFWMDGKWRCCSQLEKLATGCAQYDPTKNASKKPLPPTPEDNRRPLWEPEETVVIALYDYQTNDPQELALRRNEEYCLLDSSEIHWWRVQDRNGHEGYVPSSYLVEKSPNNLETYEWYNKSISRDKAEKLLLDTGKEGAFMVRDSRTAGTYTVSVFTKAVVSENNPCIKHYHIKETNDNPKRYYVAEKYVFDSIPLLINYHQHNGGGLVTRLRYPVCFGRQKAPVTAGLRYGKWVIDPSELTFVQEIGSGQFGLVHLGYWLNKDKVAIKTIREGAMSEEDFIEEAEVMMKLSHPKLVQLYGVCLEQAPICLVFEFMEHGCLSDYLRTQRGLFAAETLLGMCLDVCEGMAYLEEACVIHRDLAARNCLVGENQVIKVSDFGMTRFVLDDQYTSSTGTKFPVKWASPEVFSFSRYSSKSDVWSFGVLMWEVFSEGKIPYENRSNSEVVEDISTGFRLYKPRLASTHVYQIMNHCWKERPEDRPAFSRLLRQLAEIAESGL

[3] = biological target: Tyrosine-protein kinase Lck (Homo sapiens, UniProt P06239); assay: Inhibition of LCK (unknown origin)
[4] = biological target: Tyrosine-protein kinase SYK (Homo sapiens, UniProt P43405); assay: Inhibition of N-terminal GST-fused human recombinant full length SYK (1 to 635 residues) expressed in baculovirus-infected Sf21 cells using FAM-22 peptide as substrate preincubated with enzyme for 10 mins followed by substrate addition for 30 mins in presence of ATP by caliper mobility shift assay
[5] = Inhibition of anti-CD3/CD28 antibodies-stimulated BALB/c mouse CD4+ T cell activation assessed as frequency of CD4+/CD69+ T cells at 200 nM measured after 48 hrs by flow cytometric analysis (reference value: 14.9%); assay type: functional, CD4+ve Th; parameters: scale not given: the % may be the effect or the level left; how it was run: as §1
[6] = Inhibition of anti-CD3/CD28 antibodies-stimulated BALB/c mouse CD4+ T cell proliferation at 400 nM measured after 48 hrs by [3H]thymidine incorporation based beta scintillation counting analysis; assay type: functional; conditions: CD4+ve Th
How it was run: (§2)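 Purified BALB/c splenic CD4+ T cells stimulated with anti-CD3 plus anti-CD28 in RPMI 1640/10% FBS with compound (DMSO stock diluted in medium). After 48 h, cultures pulsed with [³H]thymidine 0.5 µCi/well. Incorporated radioactivity counted by beta scintillation.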

[7] = Inhibition of anti-CD3/CD28 antibodies-stimulated BALB/c mouse CD4+ T cell activation assessed as frequency of CD4+/CD69+ T cells at 400 nM measured after 24 hrs by flow cytometric analysis (reference value: 2.51%); assay type: functional, CD4+ve Th; parameters: scale not given: the % may be the effect or the level left; how it was run: as §1
[8] = biological target: T2, Tyrosine-protein kinase ZAP-70 (Homo sapiens) (UniProt P43403); assay: Covalent binding affinity at C346 residue of N-terminal GST-fused human recombinant full length ZAP70 (1 to 619 residues) expressed in baculovirus-infected Sf21 cells at 55 nM preincubated for 5 mins followed by DTT challenge for 10 mins and measured after 18 hrs following trypsin digestion by mass spectrometry; conditions: time 1095.0 min
T2 sequence (whole entry): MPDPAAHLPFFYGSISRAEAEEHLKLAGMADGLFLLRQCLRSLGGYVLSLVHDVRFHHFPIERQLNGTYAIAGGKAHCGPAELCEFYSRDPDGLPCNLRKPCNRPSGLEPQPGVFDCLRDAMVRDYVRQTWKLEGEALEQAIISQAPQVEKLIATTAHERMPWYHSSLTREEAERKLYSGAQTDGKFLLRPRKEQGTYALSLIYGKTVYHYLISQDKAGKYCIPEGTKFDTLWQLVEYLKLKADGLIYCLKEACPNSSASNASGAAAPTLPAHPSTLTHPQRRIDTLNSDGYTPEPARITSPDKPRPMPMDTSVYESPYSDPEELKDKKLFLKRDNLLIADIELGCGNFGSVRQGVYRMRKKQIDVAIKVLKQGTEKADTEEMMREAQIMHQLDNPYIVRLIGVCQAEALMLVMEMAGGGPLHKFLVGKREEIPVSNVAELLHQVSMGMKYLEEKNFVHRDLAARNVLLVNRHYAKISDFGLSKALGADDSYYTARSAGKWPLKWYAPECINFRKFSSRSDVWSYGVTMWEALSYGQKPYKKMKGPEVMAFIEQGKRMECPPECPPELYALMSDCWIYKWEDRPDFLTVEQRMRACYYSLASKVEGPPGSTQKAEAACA
How it was run: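 Recombinant ZAP-70 at 75 nM final in assay buffer (0.01% Triton X-100, 50 mM HEPES, 5 mM MgCl₂, 1 mM MnCl₂). Compound added to 55 nM final and incubated 5 min at 28 °C. DTT then added to 2 mM final for 10 min at room temperature. Trypsin digestion at 37 °C for 18 h, stopped with TFA, C18 desalting. Modified sites mapped by nano-LC–MS/MS.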

[9] = Inhibition of anti-CD3/CD28 antibodies-stimulated BALB/c mouse CD4+ T cell activation assessed as frequency of CD4+/CD69+ T cells at 100 nM measured after 24 hrs by flow cytometric analysis (reference value: 2.51%); assay type: functional, CD4+ve Th; parameters: scale not given: the % may be the effect or the level left; how it was run: as §1
[10] = test system: CD4+ve Th; assay: Inhibition of anti-CD3/CD28 antibodies stimulated-IFN-gamma production in BALB/c mouse CD4+ T cells at 100 to 400 nM measured after 48 hrs by ELISA; assay type: functional, cell-based; conditions: dose 100-400 nM
How it was run: (§3)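 Supernatants of BALB/c splenic CD4+ T cells, purified by immunomagnetic negative selection (>98% purity). Cells stimulated with anti-CD3 (5 µg/ml) plus anti-CD28 (2 µg/ml) in RPMI 1640 with 10% FBS and penicillin/streptomycin at 37 °C, 5% CO₂. Compound is given from DMSO stock diluted in medium at increasing concentrations for 48 h. Mouse IFN-γ or IL-4 measured by ELISA kit.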

[11] = biological target: Tyrosine-protein kinase JAK1 (Homo sapiens, UniProt P23458); assay: Inhibition of JAK1 (unknown origin)
[12] = biological target: Non-receptor tyrosine-protein kinase TYK2 (Homo sapiens, UniProt P29597); assay: Inhibition of TYK2 (unknown origin)
[13] = biological target: Tyrosine-protein kinase JAK2 (Homo sapiens, UniProt O60674); assay: Inhibition of JAK2 (unknown origin)
[14] = biological target: Tyrosine-protein kinase HCK (Homo sapiens, UniProt P08631); assay: Inhibition of HCK (unknown origin)
[15] = Inhibition of anti-CD3/CD28 antibodies-stimulated BALB/c mouse CD4+ T cell activation assessed as frequency of CD4+/CD69+ T cells at 100 nM measured after 48 hrs by flow cytometric analysis (reference value: 14.9%); assay type: functional, CD4+ve Th; parameters: scale not given: the % may be the effect or the level left; how it was run: as §1
[16] = test system: CD4+ve Th; assay: Inhibition of anti-CD3/CD28 antibodies-stimulated BALB/c mouse CD4+ T cell division measured after 72 hrs by CFSE-labeled flow cytometry; assay type: functional, tissue-based; conditions: dose 100-400 nM
How it was run: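 Purified BALB/c CD4+ T cells labeled with CFSE at 37 °C for 5 min and washed in RPMI 1640/20% FBS. Cells cultured with anti-CD3 ([…]) plus anti-CD28 ([…]) in RPMI 1640/10% FBS with compound for 72 h. Division read as CFSE dilution by flow cytometry.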

[17] = biological target: T3, Tyrosine-protein kinase ZAP-70 (Homo sapiens, UniProt P43403); assay: Inhibition of N-terminal GST-fused human recombinant full length ZAP70 (1 to 619 residues) expressed in baculovirus-infected Sf21 cells using FAM-22 peptide as substrate preincubated with enzyme for 10 mins followed by substrate addition for 30 mins in presence of ATP by caliper mobility shift assay
T3 sequence (P43403 whole entry): T2 sequence (whole entry)

[18] = Inhibition of anti-CD3/CD28 antibodies-stimulated BALB/c mouse CD4+ T cell activation assessed as frequency of CD4+/CD69+ T cells at 400 nM measured after 48 hrs by flow cytometric analysis (reference value: 14.9%); assay type: functional, CD4+ve Th; parameters: scale not given: the % may be the effect or the level left; how it was run: as §1
[19] = test system: CD4+ve Th; assay: Inhibition of anti-CD3/CD28 antibodies-stimulated BALB/c mouse CD4+ T cell proliferation measured after 48 hrs by [3H]thymidine incorporation based beta scintillation counting analysis; assay type: functional, tissue-based; conditions: dose 100-400 nM; how it was run: as §2
[20] = test system: CD4+ve Th; assay: Inhibition of anti-CD3/CD28 antibodies-stimulated BALB/c mouse CD4+ T cell activation assessed as reduction in CD25 expression measured after 24 to 48 hrs by flow cytometric analysis; assay type: functional, tissue-based; conditions: time 24-48 hrs; how it was run: as §1
[21] = biological target: Tyrosine-protein kinase ABL1 (Homo sapiens, UniProt P00519); assay: Inhibition of ABL (unknown origin)
[22] = test system: CD4+ve Th; assay: Inhibition of anti-CD3/CD28 antibodies stimulated-IL-4 production in BALB/c mouse CD4+ T cells at 100 to 400 nM measured after 48 hrs by ELISA; assay type: functional, cell-based; conditions: dose 100-400 nM; how it was run: as §3
[23] = biological target: Proto-oncogene tyrosine-protein kinase Src (Homo sapiens, UniProt P12931); assay: Inhibition of SRC (unknown origin)
[24] = biological target: Tyrosine-protein kinase BTK (Homo sapiens, UniProt Q06187); assay: Inhibition of BTK (unknown origin)
Chain of Tyrosine-protein kinase BTK (Q06187 whole entry): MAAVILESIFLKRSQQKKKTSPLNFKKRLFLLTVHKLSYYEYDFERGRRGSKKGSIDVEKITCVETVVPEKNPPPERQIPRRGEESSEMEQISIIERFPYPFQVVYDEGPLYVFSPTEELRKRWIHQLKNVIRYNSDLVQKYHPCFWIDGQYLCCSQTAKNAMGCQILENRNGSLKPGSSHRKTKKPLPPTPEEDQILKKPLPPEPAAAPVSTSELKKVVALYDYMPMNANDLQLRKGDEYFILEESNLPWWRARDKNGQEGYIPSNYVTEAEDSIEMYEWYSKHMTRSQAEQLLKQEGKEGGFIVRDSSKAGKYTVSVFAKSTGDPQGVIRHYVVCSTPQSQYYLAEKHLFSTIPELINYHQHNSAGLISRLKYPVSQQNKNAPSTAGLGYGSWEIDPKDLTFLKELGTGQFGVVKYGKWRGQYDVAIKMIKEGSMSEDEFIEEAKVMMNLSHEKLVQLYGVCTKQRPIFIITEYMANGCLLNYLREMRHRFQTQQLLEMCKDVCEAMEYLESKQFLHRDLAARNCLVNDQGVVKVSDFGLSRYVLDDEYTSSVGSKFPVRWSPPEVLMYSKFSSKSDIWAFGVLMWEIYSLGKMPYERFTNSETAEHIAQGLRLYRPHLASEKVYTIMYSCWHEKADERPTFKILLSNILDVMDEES

Chain of Tyrosine-protein kinase Lck (P06239 whole entry, the tested form may be a part): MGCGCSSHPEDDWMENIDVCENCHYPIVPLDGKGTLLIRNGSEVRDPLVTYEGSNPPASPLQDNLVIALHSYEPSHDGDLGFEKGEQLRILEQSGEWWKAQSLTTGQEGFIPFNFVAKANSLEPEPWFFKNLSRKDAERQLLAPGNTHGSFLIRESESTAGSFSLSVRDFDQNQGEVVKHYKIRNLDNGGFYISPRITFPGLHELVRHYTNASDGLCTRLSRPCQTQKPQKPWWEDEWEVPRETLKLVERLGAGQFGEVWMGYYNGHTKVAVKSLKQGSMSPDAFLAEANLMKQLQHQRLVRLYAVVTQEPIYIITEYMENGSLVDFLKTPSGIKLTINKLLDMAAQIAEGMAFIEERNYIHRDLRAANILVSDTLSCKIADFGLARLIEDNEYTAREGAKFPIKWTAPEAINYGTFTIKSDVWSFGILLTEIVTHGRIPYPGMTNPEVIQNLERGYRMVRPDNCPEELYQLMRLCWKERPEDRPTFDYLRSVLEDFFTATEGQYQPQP
Chain of Tyrosine-protein kinase JAK1 (P23458 whole entry): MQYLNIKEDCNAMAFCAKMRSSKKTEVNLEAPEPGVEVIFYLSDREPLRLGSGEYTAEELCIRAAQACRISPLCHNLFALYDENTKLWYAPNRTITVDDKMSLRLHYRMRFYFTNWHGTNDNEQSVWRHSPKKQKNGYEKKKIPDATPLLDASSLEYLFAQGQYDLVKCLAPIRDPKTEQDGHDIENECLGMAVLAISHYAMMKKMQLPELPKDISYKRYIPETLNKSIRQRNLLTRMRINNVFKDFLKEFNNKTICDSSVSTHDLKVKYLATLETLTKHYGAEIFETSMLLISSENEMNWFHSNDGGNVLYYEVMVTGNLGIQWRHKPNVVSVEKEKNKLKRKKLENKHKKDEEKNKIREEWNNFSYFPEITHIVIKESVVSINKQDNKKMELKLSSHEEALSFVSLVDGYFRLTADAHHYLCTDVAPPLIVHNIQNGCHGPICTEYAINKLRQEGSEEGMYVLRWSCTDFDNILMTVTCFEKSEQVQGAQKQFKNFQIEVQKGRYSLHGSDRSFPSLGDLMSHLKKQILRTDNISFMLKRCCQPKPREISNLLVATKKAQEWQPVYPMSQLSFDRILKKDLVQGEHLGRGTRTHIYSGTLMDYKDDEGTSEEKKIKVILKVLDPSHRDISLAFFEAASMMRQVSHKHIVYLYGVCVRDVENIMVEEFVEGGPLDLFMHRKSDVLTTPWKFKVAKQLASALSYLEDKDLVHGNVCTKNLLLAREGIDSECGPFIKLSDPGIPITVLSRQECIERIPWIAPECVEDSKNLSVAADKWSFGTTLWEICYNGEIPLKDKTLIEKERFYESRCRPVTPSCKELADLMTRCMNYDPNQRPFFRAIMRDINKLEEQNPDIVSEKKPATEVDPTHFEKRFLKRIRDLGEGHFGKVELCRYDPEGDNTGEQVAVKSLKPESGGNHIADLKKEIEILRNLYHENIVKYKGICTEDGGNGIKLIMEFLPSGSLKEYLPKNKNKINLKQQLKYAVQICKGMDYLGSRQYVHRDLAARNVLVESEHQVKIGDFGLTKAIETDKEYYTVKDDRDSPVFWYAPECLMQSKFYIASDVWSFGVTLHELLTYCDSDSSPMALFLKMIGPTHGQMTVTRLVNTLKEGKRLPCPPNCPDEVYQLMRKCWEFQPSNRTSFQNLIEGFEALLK
Chain of Proto-oncogene tyrosine-protein kinase Src (P12931 2-536 limits assumed): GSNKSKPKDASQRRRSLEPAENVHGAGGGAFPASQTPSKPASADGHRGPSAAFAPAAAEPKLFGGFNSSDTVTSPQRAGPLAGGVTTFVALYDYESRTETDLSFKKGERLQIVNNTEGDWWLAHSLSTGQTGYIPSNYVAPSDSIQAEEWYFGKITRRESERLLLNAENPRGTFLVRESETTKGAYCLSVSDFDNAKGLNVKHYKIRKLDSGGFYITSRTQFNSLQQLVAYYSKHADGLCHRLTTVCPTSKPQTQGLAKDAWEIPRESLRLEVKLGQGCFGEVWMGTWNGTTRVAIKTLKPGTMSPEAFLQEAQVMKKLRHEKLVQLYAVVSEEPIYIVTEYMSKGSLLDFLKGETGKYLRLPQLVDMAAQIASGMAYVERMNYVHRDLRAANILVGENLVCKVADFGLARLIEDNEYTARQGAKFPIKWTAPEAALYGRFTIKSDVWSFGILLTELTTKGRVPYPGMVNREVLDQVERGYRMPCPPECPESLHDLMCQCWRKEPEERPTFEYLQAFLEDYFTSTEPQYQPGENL
Chain of Tyrosine-protein kinase HCK (P08631 whole entry): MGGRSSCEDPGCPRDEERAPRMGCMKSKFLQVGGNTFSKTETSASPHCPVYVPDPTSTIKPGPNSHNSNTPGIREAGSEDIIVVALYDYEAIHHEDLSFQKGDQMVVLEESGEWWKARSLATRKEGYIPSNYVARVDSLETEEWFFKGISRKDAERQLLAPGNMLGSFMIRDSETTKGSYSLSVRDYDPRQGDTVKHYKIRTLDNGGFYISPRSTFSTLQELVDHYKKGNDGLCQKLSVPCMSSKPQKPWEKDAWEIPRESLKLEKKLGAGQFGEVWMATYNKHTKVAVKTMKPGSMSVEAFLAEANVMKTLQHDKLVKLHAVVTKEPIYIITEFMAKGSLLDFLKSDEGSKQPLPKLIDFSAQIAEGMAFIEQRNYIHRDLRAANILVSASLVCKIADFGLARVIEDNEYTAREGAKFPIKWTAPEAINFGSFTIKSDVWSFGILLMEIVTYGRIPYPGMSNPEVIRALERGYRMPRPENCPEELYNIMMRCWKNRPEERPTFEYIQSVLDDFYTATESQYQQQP
Chain of Tyrosine-protein kinase JAK2 (O60674 whole entry): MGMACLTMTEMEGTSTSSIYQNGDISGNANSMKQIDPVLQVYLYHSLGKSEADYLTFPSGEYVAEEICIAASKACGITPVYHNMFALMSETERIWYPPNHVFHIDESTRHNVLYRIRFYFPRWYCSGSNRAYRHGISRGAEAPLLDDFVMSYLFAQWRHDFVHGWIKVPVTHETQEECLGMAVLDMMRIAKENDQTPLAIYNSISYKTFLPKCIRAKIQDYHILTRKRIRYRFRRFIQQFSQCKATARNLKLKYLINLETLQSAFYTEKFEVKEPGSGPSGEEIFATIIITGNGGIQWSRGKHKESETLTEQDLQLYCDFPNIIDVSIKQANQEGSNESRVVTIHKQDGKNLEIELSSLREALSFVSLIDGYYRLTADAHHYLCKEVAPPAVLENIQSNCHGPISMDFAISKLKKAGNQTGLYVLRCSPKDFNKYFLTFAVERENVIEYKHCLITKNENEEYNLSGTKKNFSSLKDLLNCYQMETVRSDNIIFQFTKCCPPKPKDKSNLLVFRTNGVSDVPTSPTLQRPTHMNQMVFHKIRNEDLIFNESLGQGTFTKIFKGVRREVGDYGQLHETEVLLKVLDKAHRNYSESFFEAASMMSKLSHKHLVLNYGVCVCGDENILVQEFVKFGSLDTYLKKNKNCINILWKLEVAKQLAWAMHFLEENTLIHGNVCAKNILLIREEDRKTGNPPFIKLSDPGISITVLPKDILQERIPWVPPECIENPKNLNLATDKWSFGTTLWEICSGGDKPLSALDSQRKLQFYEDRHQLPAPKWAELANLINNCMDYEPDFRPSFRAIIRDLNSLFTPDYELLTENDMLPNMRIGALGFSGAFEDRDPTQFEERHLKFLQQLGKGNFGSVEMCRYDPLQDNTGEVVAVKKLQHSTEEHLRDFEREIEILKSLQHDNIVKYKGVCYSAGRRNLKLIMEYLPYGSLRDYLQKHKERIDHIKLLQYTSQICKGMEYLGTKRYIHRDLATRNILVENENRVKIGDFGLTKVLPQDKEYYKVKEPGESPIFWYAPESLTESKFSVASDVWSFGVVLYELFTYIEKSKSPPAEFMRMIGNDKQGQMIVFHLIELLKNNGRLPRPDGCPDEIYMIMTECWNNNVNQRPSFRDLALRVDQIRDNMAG

IC50 [2]: > 1000 nM
IC50 [3]: > 1000 nM
IC50 [4]: > 1000 nM
Activity [8]: Active
IC50 [11]: > 1000 nM
IC50 [12]: > 1000 nM
IC50 [13]: > 1000 nM
IC50 [14]: > 1000 nM
IC50 [17]: 55 nM
IC50 [21]: > 1000 nM
IC50 [23]: > 1000 nM
IC50 [24]: > 1000 nM
SMILES: COc1cc(Nc2nc(NCc3cccc(NC(=O)CCl)c3)n3ccnc3c2C(N)=O)cc(OC)c1
Activity [1]: 0.932%
Activity [5]: 4.47%
inhibition at 0.4 µM [6]: 100%
Activity [7]: 0.925%
Activity [9]: 1.55%
inhibition [10]: Active
Activity [15]: 9.83%
inhibition [16]: Dose-Dependent Effect
Activity [18]: 3.64%
inhibition [19]: Dose-Dependent Effect
inhibition [20]: Active
inhibition [22]: Active
